# Reference: ChEMBL document CHEMBL4257586, “Polyheteroaryl Oxazole/Pyridine-Based Compounds Selected in Vitro as G-Quadruplex Ligands Inhibit Rock Kinase and Exhibit Antiproliferative Activity” (J Med Chem, 2018)
# Several values for one entry are separate records, joined by “and”; a condition that tells them apart may be missing. Identical values can stand only once. Activity calls are given as the source filed them. No cut-off for these calls is given here.
# What was measured:
# Format in all cases: nucleic-acid assay
# [1] = tested on: dsDNA; test: Binding affinity to duplex 26 DNA (unknown origin) assessed as change in melting temperature at 1 uM by FRET
# [2] = tested on: Quadruplex DNA; test: Binding affinity to 6-FAM labeled human proto-oncogene sequence FMycT G-quadruplex DNA assessed as change in melting temperature at 1 uM in presence of K+ buffer (1 mM KCl, 99 mM LiCl, 10 mM Li cacodylate) by FRET assay
# Procedure, shortened: (§1)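 FRET melting in duplicate. Dual-labelled oligo (6-FAM/TAMRA) at 0.2 μM with ligand at 1 μM, in 10 mM Li cacodylate pH 7.2. Buffer was 10 mM KCl + 90 mM LiCl for F21T and 1 mM KCl + 99 mM LiCl for FMycT. Sample annealed 90 °C 5 min, cooled to 4 °C overnight. Equilibrated 5 min at 25 °C, then ramped 0.5 °C/min to 95 °C. FAM read 492/516 nm, normalized; Tm taken at the fitted inflection point.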
# [3] = tested on: Quadruplex DNA; test: Binding affinity to 6-FAM labeled human telomeric F21T G-quadruplex DNA assessed as change in melting temperature at 1 uM in K+ rich buffer (10 mM KCl, 90 mM LiCl, 10 mM Li cacodylate) by FRET assay; procedure, shortened: as §1
Compound,Activity [1],ΔTm [2] [°C],ΔTm [3]
CN(C)CCOc1cc(-c2cnc(-c3cccc(-c4cnco4)n3)o2)nc(-c2cnc(-c3cccc(-c4cnco4)n3)o2)c1,inactive,2.5 to 4.3,5 to 7 °C
c1cc(-c2cnco2)nc(-c2ncc(-c3cc(OCCN4CCCCC4)cc(-c4cnc(-c5cccc(-c6cnco6)n5)o4)n3)o2)c1,inactive,2.5 to 4.3,5 to 7 °C
c1cc(-c2cnc(-c3cccc(-c4cnco4)n3)o2)nc(-c2cnc(-c3cccc(-c4cnco4)n3)o2)c1,inactive,2.5 to 4.3,5 to 7 °C

# Results, then the compound that gave them:
Activity [1],ΔTm [2] [°C],ΔTm [3],Compound
inactive,1.8 to 2.9,5.3 °C,c1ccc(-c2cnc(-c3cccc(-c4ncc(-c5ccccn5)o4)n3)o2)nc1
inactive,,,c1ccc(-c2ncc(-c3cccc(-c4cnc(-c5ccccn5)o4)n3)o2)nc1
inactive,1.8 to 2.9,11.6 °C and 11 °C,CN(C)CCOc1cc(-c2ncc(-c3ccccn3)o2)nc(-c2ncc(-c3ccccn3)o2)c1
